Data set [1] in a line: Elimination half-life in Sprague-Dawley rat plasma at 30 mg/kg, po measured up to 24 hrs. In kind it is ADME, organism-based. The conditions noted are these: read-out: beta t1/2 (converted). In a few lines: (§1)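 Male SD rats (180–200 g), three per route, dosed as free base content. Oral formulation in 0.5% carboxymethyl cellulose; intravenous formulation in normal saline. Sampling at 5, 15, 30 min and 1, 1.5, 2, 4, 6, 8, 12, 24 h; plasma kept at -80 °C. Non-compartmental parameters; F = (AUCpo×dose iv)/(AUCiv×dose po).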

The nature of data set [2]: Plasma protein binding in monkey at 5 uM after 5 hrs by LC-MS/MS based equilibrium dialysis method. It is filed as ADME, cell-free, Macaca mulatta. The note with it: rhesus monkey, read-out: PPB (converted). The method in brief:
(§2)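 Equilibrium dialysis: compound spiked at 5 μM (1% DMSO) into pre-warmed 37 °C plasma, dialysed against phosphate buffer (1% DMSO) for 5 h at 37 °C with shaking at 100 rpm. Both compartments analysed by LC-MS/MS.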

Data set [3] can be described thus: Plasma protein binding in rat at 5 uM after 5 hrs by LC-MS/MS based equilibrium dialysis method. It is filed as ADME, cell-free. The note with it: read-out: PPB (converted). The method in brief:
as §2
In general terms: Equilibrium dialysis compares concentrations on both sides of a semipermeable membrane.

Data set [4] in a line: AUC(0 to infinity) in Sprague-Dawley rat plasma at 30 mg/kg, po measured up to 24 hrs. In kind it is ADME, organism-based. Further details: route oral, dose 30 mg/kg, time <=24. The method in brief:
as §1

The nature of data set [5]: AUC(0 to infinity) in Sprague-Dawley rat plasma at 3 mg/kg, iv measured up to 24 hrs. More on the design: route intravenous, dose 3 mg/kg, time <=24. In kind it is ADME, organism-based. The method in brief: as §1
The subject of the next data set is Vero. As to the kind of experiment: Cytotoxicity against African green monkey Vero cells incubated for 48 hrs by MTT assay. The note with it: Chlorocebus sabaeus.
A short description of data set [6]: Metabolic stability in mouse liver microsomes assessed as parent compound remaining at 10 micromol/L measured after 30 mins in presence of NADPH generating system by LC-MS/MS analysis. It is filed as ADME, Microsome. The note with it: dose 10 µmol/L, read-out: Stabilty. In a few lines: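 Mouse liver microsomes (0.5 mg/mL protein), compound at 10 μmol/L, in Tris-HCl with an NADPH-generating system that starts the reaction. Incubated in duplicate at 37 °C for 30 min; stopped with ice-cold acetonitrile containing internal standard. Supernatant analysed by LC-MS/MS; remaining amount normalised to time zero. Inactivated microsomes served as negative control.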

A short description of data set [7]: Acute toxicity in po dosed ICR mouse assessed as animal survival administered as single dose and observed for 7 days. It is filed as organism-based. The note with it: in vivo, time 7 day. The method in brief: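 Female ICR mice (18 to 21 g), ten animals, given one oral dose of 1.5 g/kg. The number surviving was recorded after 7 days of observation.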
The nature of data set [8]: AUC(0 to t) in Sprague-Dawley rat plasma at 30 mg/kg, po measured up to 24 hrs. More on the design: route oral, dose 30 mg/kg, time <=24. It is filed as ADME, organism-based. The method in brief: as §1
Data set [9] in a line: Plasma protein binding in dog at 5 uM after 5 hrs by LC-MS/MS based equilibrium dialysis method. In kind it is ADME, cell-free, Canis lupus familiaris. The note with it: read-out: PPB (converted). The method in brief:
as §2

The nature of data set [10]: Genotoxicity in Salmonella typhimurium TA100 incubated for 48 to 72 hrs by mini-Ames test. The note with it: salmonella enterica subsp. enterica serovar typhimurium; time 48-72 hrs. In kind it is toxicity. The method in brief: (§3)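 Mini-Ames test with Salmonella typhimurium TA98 and TA100, with 10% S9 mix or PBS, in top agar poured onto minimal agar in 6-well plates. Up to 1000 μg/well; DMSO solvent control. Incubated 37 °C for 48–72 h; revertants counted manually. Called positive at a dose-related increase of at least 2-fold over the solvent control.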

A short description of data set [11]: Mean residence time (0 to infinity) in Sprague-Dawley rat at 30 mg/kg, po measured up to 24 hrs. In kind it is ADME, organism-based. The note with it: in vivo. In a few lines:
as §1

Data set [12] can be described thus: Cmax in Sprague-Dawley rat plasma at 3 mg/kg, iv measured up to 24 hrs. In kind it is ADME, organism-based. More on the design: route intravenous, dose 3 mg/kg, time <=24. The method in brief: as §1
Data set [13] can be described thus: Elimination half-life in Sprague-Dawley rat plasma at 3 mg/kg, iv measured up to 24 hrs. In kind it is ADME, organism-based. The conditions noted are these: read-out: beta t1/2 (converted). In a few lines: as §1
The nature of data set [14]: Plasma protein binding in mouse at 5 uM after 5 hrs by LC-MS/MS based equilibrium dialysis method. It is filed as ADME, cell-free. The conditions noted are these: read-out: PPB (converted). The method in brief:
as §2

For data set [15], the target named is Voltage-gated inwardly rectifying potassium channel KCNH2 (Homo sapiens, UniProt Q12809). As to the kind of experiment: Inhibition of human ERG expressed in CHO cells by manual patch clamp assay. It is filed as cell-based. In a few lines:
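CHO cells stably expressing hERG, cultured at least 24 h, then recorded by whole-cell voltage-clamp patch clamp.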

Data set [16] can be described thus: Genotoxicity in Salmonella typhimurium TA98 incubated for 48 to 72 hrs by mini-Ames test. The note with it: salmonella enterica subsp. enterica serovar typhimurium; time 48-72 hrs. It is filed as toxicity. In a few lines: as §3
Data set [17] can be described thus: AUC(0 to t) in Sprague-Dawley rat plasma at 3 mg/kg, iv measured up to 24 hrs. It is filed as ADME, organism-based. Further details: route intravenous, dose 3 mg/kg, time <=24. In a few lines:
as §1

A short description of data set [18]: Cmax in Sprague-Dawley rat plasma at 30 mg/kg, po measured up to 24 hrs. In kind it is ADME, organism-based. More on the design: route oral, dose 30 mg/kg, time <=24. The method in brief: as §1
The nature of data set [19]: Tmax in Sprague-Dawley rat plasma at 30 mg/kg, po measured up to 24 hrs. In kind it is ADME, organism-based. In a few lines: as §1
Data set [20] is described as follows: Mean residence time (0 to infinity) in Sprague-Dawley rat at 3 mg/kg, iv measured up to 24 hrs. In kind it is ADME, organism-based. The note with it: in vivo. The method in brief:
as §1

Data set [21] in a line: Oral bioavailability in Sprague-Dawley rat at 30 mg/kg. The conditions noted are these: in vivo. In kind it is ADME, organism-based. The method in brief: as §1
A short description of data set [22]: Apparent permeability in human Caco-2 cells at 50 uM after 1 hr by UPLC analysis. In kind it is ADME, cell-based. The method in brief: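 Caco-2 cells grown 21 days on Transwell inserts (0.4 µm pores) into monolayers with TEER above 500 Ω×cm² before and after transport. Compound at 50 µM added apically, 1 h at 37 °C. Transported compound quantified by UPLC; Papp = (dQ/dt)/(C0×A).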

The nature of data set [23]: Plasma protein binding in human at 5 uM after 5 hrs by LC-MS/MS based equilibrium dialysis method. It is filed as ADME, cell-free. The conditions noted are these: read-out: PPB (converted). In a few lines:
as §2

Chain of Voltage-gated inwardly rectifying potassium channel KCNH2 (Q12809 whole entry): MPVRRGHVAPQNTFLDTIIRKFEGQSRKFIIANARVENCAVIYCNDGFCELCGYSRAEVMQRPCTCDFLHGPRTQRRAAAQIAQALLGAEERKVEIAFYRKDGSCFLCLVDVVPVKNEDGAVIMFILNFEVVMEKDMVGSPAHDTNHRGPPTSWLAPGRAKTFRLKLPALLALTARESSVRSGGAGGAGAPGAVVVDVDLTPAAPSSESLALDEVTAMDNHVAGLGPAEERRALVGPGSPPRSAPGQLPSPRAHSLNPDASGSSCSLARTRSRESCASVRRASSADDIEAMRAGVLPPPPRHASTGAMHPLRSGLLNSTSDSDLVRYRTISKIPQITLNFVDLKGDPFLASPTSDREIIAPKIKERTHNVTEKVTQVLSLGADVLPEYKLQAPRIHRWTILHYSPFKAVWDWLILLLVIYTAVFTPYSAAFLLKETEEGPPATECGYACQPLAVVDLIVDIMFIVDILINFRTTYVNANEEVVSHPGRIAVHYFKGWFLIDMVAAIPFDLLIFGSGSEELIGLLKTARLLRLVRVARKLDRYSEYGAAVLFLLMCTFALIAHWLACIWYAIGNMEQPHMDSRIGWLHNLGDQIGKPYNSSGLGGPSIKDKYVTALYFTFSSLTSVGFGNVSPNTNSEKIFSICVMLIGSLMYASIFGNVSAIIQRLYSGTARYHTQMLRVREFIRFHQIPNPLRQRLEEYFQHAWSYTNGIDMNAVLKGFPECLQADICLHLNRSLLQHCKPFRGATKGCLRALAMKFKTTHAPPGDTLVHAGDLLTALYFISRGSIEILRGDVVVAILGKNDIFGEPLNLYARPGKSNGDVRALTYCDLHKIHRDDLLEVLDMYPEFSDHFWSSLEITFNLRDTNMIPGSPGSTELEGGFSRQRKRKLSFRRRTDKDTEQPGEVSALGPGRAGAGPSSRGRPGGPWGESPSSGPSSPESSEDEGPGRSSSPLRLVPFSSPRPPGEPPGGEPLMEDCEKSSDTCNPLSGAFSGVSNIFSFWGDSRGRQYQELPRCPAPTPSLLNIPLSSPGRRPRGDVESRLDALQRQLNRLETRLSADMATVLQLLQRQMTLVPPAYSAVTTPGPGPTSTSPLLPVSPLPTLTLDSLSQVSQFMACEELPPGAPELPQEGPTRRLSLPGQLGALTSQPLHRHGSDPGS

For `CC#CCn1c(N2CCC[C@@H](N)C2)nc2c1c(=O)n(CCCN1CCN(c3nc(-c4ccccc4)no3)CC1)c(=O)n2C.Cl`, the half-life in data set [1] was 1.08 h; in [13], 0.63 h. Also, the fraction unbound at 5 h, 5 µM in data set [2] is 0.04; in [3], 0.039; in [9], 0.037; in [14], 0.015; in [23] it was 0.028. Besides, the figures for the AUC(0-inf) in data set [4] and in [5] were 656 ng·h/mL and 167 ng·h/mL, respectively. Besides, the values for the IC50 (in the data set on Vero; in data set [15]) were above 64 µg/mL and 4.9 µM, respectively. For the same molecule, the remaining at 0.5 h, 10 µM in data set [6] is 49.3%. The LD50 at 168 h in data set [7] is above 1500 mg/kg. For the same molecule, the AUC(0-t) at 24 h in data set [8] is 623 ng·h/mL; in data set [17], 147 ng·h/mL. Besides, the Activity result in data set [10] and in data set [16] was “Non-Toxic” in each case. The figures for the mean residence time (MRT inf) in [11] and in [20] were 2.22 h and 0.73 h, respectively. Further, the Cmax in [12] was determined as 416 ng/mL; in [18], 226 ng/mL. Besides, in data set [19], the Tmax came to 1.33 h. The molecule also had a bioavailability in data set [21] of 42.4%. Moreover, the apparent permeability (Papp) at 1 h, 50 µM in [22] came out at 19.1 ×10⁻⁶ cm/s.

For orientation: AUC(0-inf) means total exposure, with the tail of the curve extrapolated. Usually IC50 stands for the concentration that inhibits the measured activity by half. A word on the LD50: it is the dose at which mortality reaches 50%. What is called AUC(0-t) is exposure summed from dosing to a finite time, without extrapolation to infinity. One may read the MRT inf as a mean duration of stay, worked out from the concentration-time curve. Broadly, the Cmax is the maximum level reached in the sampled fluid or tissue. The term Tmax denotes the time at which the peak concentration occurs. The bioavailability is the share of a dose that reaches the circulation, judged against a reference dose that is usually intravenous. A word on the Papp: it is a coefficient for how fast a substance crosses the barrier.

For the origin of these results see ChEMBL document CHEMBL4680154, “The optimization of xanthine derivatives leading to HBK001 hydrochloride as a potent dual ligand targeting DPP-IV and GPR119” (Eur J Med Chem, 2020).
